Experiment [1] deals with LNCaP. As to the kind of experiment: Cytotoxicity against human LNCAP cells assessed as reduction in cell viability at 10 uM after 72 hrs by alamar blue assay relative to control. It counts as functional. An outline of the steps: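 LNCaP cells (ATCC) in phenol-red-free RPMI-1640 with 5% FBS, 37 °C, 5% CO2, seeded 4000/well for 24 h, then exposed 72 h. Stocks in DMSO, final DMSO 0.3%; DMSO as negative and vinblastine 50 nM as positive control. Viability read by alamarBlue metabolic reduction. Triplicate points, at least three independent experiments.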
(In general: The colour change of resazurin is a common sign of viable cells or microbes.)

In experiment [2] the test system is LNCaP. The experiment is described as follows: Induction of cholesterol metabolism deregulation in human LNCAP cells assessed as reduction in NBD-cholesterol uptake at 10 uM after 48 hrs by DAPI/Alexa fluor 633 phalloidin staining based high-content imaging analysis. It counts as functional, cell-based.
In experiment [3] the test system is LNCaP. The experiment is described as follows: Induction of cholesterol metabolism deregulation in human LNCAP cells assessed as reduction in free NBD-cholesterol uptake.
For experiment [4], the system named is LNCaP. As to the kind of experiment: Induction of cholesterol metabolism deregulation in human LNCAP cells assessed as effect on cellular lipid content at 30 uM after 48 hrs by DAPI/Alexa fluor 633 phalloidin staining based high-content imaging analysis. It counts as functional, cell-based.
Experiment [5] relates to LNCaP. As to the kind of experiment: Induction of cholesterol metabolism deregulation in human LNCAP cells assessed as effect on fatty acid uptake at 30 uM after 48 hrs by DAPI/Alexa fluor 633 phalloidin staining based high-content imaging analysis. The format is functional, cell-based.
Experiment [6] concerns LNCaP. The experiment is described as follows: Induction of cholesterol metabolism deregulation in human LNCAP cells assessed as reduction in NBD-cholesterol uptake at 30 uM after 48 hrs by DAPI/Alexa fluor 633 phalloidin staining based high-content imaging analysis. The format is functional, cell-based. An outline of the steps:
(§1)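 LNCaP seeded 72 h on poly-L-ornithine-coated plates and treated 48 h in three replicate wells: DMSO vehicle, compounds at 30 μM, TOFA 10 μM or orlistat 20 μM. Then 3 h at 37 °C in serum-free RPMI with 0.2% BSA and 15 μM NBD-cholesterol. PFA-fixed, glycine-quenched, stained with DAPI and phalloidin. Imaged at 10× to 1000 cells/well; per-cell NBD mean fluorescence, about 3000 cells/treatment, mean ± SD.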

Experiment [7] relates to LNCaP. As to the kind of experiment: Induction of cholesterol metabolism deregulation in human LNCAP cells assessed as reduction in NBD-cholesterol uptake at 20 uM after 48 hrs by DAPI/Alexa fluor 633 phalloidin staining based high-content imaging analysis. It counts as functional, cell-based. In outline: as §1

Active and inactive are the calls of the source. No cut-off for these calls is given here. Some results are limits rather than exact numbers.

These results are taken from ChEMBL document CHEMBL4251669, “Identification of Gibberellic Acid Derivatives That Deregulate Cholesterol Metabolism in Prostate Cancer Cells” (2018).

Regarding `C=C1C[C@]23C[C@@]1(O)CC[C@H]2[C@@]12C=C[C@H](O)[C@](C)(C(=O)O1)[C@H]2[C@@H]3C(=O)NCCc1ccc(OC)cc1`, the Activity in the experiment with LNCaP [1] is reported as below 30%.
For `C=C1C[C@]23C[C@@]1(O)CC[C@H]2[C@@]12C=C[C@H](O)[C@](C)(C(=O)O1)[C@H]2[C@@H]3C(=O)NCc1ccc(OC)cc1`, the Activity in the experiment on LNCaP [1] was below 30%.
In the case of `CCCCCCCCCCCCCCOc1ccc(C(=O)O)o1`, in the experiment on LNCaP [2], the outcome was Active.
Consider `C=C1C[C@]23C[C@@]1(O)CC[C@H]2[C@@]12C=C[C@H](O)[C@](C)(C(=O)O1)[C@H]2[C@@H]3C(=O)NCc1ccc(Br)cc1`, for which the result with LNCaP [3] and in the experiment on LNCaP [6] was Active. Besides, in the experiment on LNCaP [1], the Activity is on record as below 30%. Further, the outcome in the experiment on LNCaP [4] and in the experiment on LNCaP [5] was inactive.
Turning to `C=C1C[C@]23C[C@@]1(O)CC[C@H]2[C@@]12C=C[C@H](O)[C@](C)(C(=O)O1)[C@H]2[C@@H]3C(=O)NCCc1ccccc1`, in the experiment with LNCaP [1], the Activity is on record as below 30%.
On the same count and under the same terms, next, `C=C1C[C@]23C[C@@]1(O)CC[C@H]2[C@@]12C=C[C@H](O)[C@](C)(C(=O)O1)[C@H]2[C@@H]3C(=O)NCc1ccccc1`: below 30%.
In the case of `C=C1C[C@]23C[C@@]1(O)CC[C@H]2[C@@]12C=C[C@H](O)[C@](C)(C(=O)O1)[C@H]2[C@@H]3C(=O)NCc1ccc(Cl)cc1`, the outcome in the experiment with LNCaP [3] and in the experiment on LNCaP [6] was Active. For the same compound, in the experiment on LNCaP [1], the Activity is reported as below 30%. For the same compound, the result in the experiment on LNCaP [4] and with LNCaP [5] was inactive.
As to `C=C1C[C@]23C[C@@]1(O)CC[C@H]2[C@@]12C=C[C@H](O)[C@](C)(C(=O)O1)[C@H]2[C@@H]3C(=O)NCCc1cccs1`, the Activity in the experiment on LNCaP [1] is on record as below 30%.
For `C=C1C[C@]23C[C@@]1(O)CC[C@H]2[C@@]12C=C[C@H](O)[C@](C)(C(=O)O1)[C@H]2[C@@H]3C(=O)NCCc1ccc(F)cc1`, the result in the experiment with LNCaP [3] and in the experiment with LNCaP [6] was Active. Also, in the experiment with LNCaP [1], the Activity is below 30%. The outcome in the experiment on LNCaP [4] and in the experiment with LNCaP [5] was inactive.
For `C=C1C[C@]23C[C@@]1(O)CC[C@H]2[C@@]12C=C[C@H](O)[C@](C)(C(=O)O1)[C@H]2[C@@H]3C(=O)O` [GIBBERELLIN GA3], the Activity with LNCaP [1] is reported as below 30%. Moreover, the outcome in the experiment with LNCaP [4] and in the experiment with LNCaP [5] was inactive. In the experiment with LNCaP [6], the result was Active.
For the compound `C=C1C[C@]23C[C@@]1(O)CC[C@H]2[C@@]12C=C[C@H](O)[C@](C)(C(=O)O1)[C@H]2[C@@H]3C(=O)NCc1ccc(F)cc1`, the Activity with LNCaP [1] is on record as below 30%.
For `C=C1C[C@]23C[C@@]1(O)CC[C@H]2[C@@]12C=C[C@H](O)[C@](C)(C(=O)O1)[C@H]2[C@@H]3C(=O)NCCc1ccc(Br)cc1`, the outcome in the experiment with LNCaP [3] and in the experiment on LNCaP [6] was Active. The Activity in the experiment on LNCaP [1] is below 30%. Moreover, the outcome with LNCaP [4] and in the experiment on LNCaP [5] was inactive.
For `C=C1C[C@]23C[C@@]1(O)CC[C@H]2[C@@]12C=C[C@H](O)[C@](C)(C(=O)O1)[C@H]2[C@@H]3C(=O)NCCc1ccc(Cl)cc1`, the Activity with LNCaP [1] is listed as below 30%.
Turning to `CCCCCCCCCCC[C@@H](C[C@@H]1OC(=O)[C@H]1CCCCCC)OC(=O)[C@H](CC(C)C)NC=O`, the outcome with LNCaP [7] was Active.
With `C=C1C[C@]23C[C@@]1(O)CC[C@H]2[C@@]12C=C[C@H](O)[C@](C)(C(=O)O1)[C@H]2[C@@H]3C(=O)NCCc1ccccn1`, the outcome in the experiment with LNCaP [3] and with LNCaP [6] was Active. Also, the Activity in the experiment with LNCaP [1] is recorded as below 30%. Besides, the result with LNCaP [4] and in the experiment with LNCaP [5] was inactive.
